48 sequences from the EternaBench riboswitch data can be followed below.

One may read the apparent Kd as the concentration giving half-maximal binding under the conditions of the assay.

The data set deals with MS2 coat protein. Briefly: apparent Kd, MS2 coat protein; higher = weaker binding; RNA-MaP array; FMN 200 µM where present. Put shortly: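 The titrant was SNAP-549-labelled MS2 coat protein, run from 0.7 or 1.5 nM in doubling steps to 3 µM. It was applied to designs transcribed by stalled E. coli RNA polymerase on Illumina sequencing-chip clusters, without ligand first and then with constant ligand, in 100 mM Tris-HCl pH 7.5, 80 mM KCl, 4 mM MgCl2, BSA, DTT, yeast tRNA and Tween-20. The apparent Kd is the median of filtered per-cluster binding-curve fits, with green signal normalised to red-channel RNA signal and control-cluster median Fmax.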

Setting [1] is: designed as: ON switch for flavin mononucleotide, no ligand.
Setting [2] is: ligand present: flavin mononucleotide, designed as: ON switch for flavin mononucleotide.
[3] abbreviates: designed as: OFF switch for flavin mononucleotide, no ligand.
Where [4] appears, read: ligand present: flavin mononucleotide, designed as: OFF switch for flavin mononucleotide.

On to “CAAUUGGCACAGAAGGGUGACAUGAGGAUCACCCAUGUAGCGUGGCAUUCAGGAGGAGCCACGCCACAGGAUAUGUGCGGGCAC”, for which the “apparent Kd” value is, setting by setting: under setting [1], 107 nM; under setting [2], 155 nM.
For “ACGGUGGUCACAGGAUAUCCAGCCCGCGUGCCUGGAGAAGGGUGACUCAGAACCACAUGAGGAUCACCCAUGUGCCUUGCCGUA”, in that order: 140 nM and 33.4 nM.
As for “CAGGUAGCUAGAGGAUAUACACGUCUGGAUAAACCAGACGAAUAAACCACAUGAGGAUCACCCAUGUAGAAGGCUAGCUGCCUG”, the “apparent Kd” value by setting is: under setting [3], 15.2 nM; under setting [4], 22.7 nM.
As for “GCUGGGUAGGCAGGAUAUCCUCGCGCAAACACAUGAGGAUCACCCAUGUACACAAAACGUGAUAUGGAGAAGGGCUGACCCACA”, the “apparent Kd” value is, setting by setting: under setting [1], 33.2 nM; under setting [2], 6.68 nM.
Consider “CCUAGUUGGUAAGGAUAUCCUACACUGUUCUGACCCGUGCAAGCUACAUGAGGAUCACCCAUGUGGGAGAAGGUGCGUCGACGC”, for which the “apparent Kd” value came out at 24 nM under setting [3] and 24.9 nM under setting [4].
As to “GUGAGGUCAGGAUAUGCAUGGCGGGACUUGCGUCGUGGCGUGGAGAAGGGACAUGAGGAUCACCCAUGUGGAGG”, the “apparent Kd” value is 115 nM under setting [3] and 95 nM under setting [4].
For “GUGUACAGAGGAUAUACGGGAGCAUGGAAACAUGCAACCUCACAUGAGGAUCACCCAUGUAGAAGGCUGUACAC”, in that order: 162 nM and 243 nM.
Consider “CGCUGUCAUGCAGGAUAUGCAUUGGAUUACAAUGCAGAAGGGCGAUUACAUGAGGAUCACCCAUGUGUAGACAGUGAAGAAGAG”, for which the “apparent Kd” value is, setting by setting: under setting [1], 415 nM; under setting [2], 34.4 nM.
For the sequence “GGGCUGUCAGGAUAUGGGUUUGGGCCCGAAAGGGCCCGGGCCCAGAAGGGACAUGAGGAUCACCCAUGUGGCCC”, the “apparent Kd” value reads like this: under setting [3], 32.1 nM; under setting [4], 33.8 nM.
Regarding “GCACAUGGCAUAGGAUAUAGAGCUUUAGUUUAUAUAGGUAGUUGGACUUAACUAGAAGGAUGGUACAUGAGGAUCACCCAUGUU”, the “apparent Kd” value is 20.6 nM under setting [1] and 17.4 nM under setting [2].
With “AGAAUGGGCGAGAAGGGAGUACAUGAGGAUCACCCAUGUGGUUGAUGGUGCUCAGGAUAUCGAAGGACCAGGGAGCGUCUCUGG”, the “apparent Kd” value runs as follows: under setting [3], 185 nM; under setting [4], 302 nM.
With “GCCUCAUAGUAGAAGGGACUUAGGCAGUUAAGCAUCAUGUCCAAUUAACAUGAGGAUCACCCAUGUCAGGAUAUACUAAGAGGC”, the “apparent Kd” value runs as follows: under setting [3], 8.03 nM; under setting [4], 25.1 nM.
Turning to “UACUAUAAGGAGGAUAUCGUAUCGGAAACGAUACGAGAAGGCUUAACAUGAGGAUCACCCAUGUUCUUCAAUAA”, the “apparent Kd” value is 16.6 nM under setting [3] and 18.3 nM under setting [4].
For “AAAAAACAUGAGGAUCACCCAUGUCUUUUGACAUGAGGAUAUGUACAGACUUCGGUCUGUACAGAAGGCAUGUCUU”, the “apparent Kd” value stood at 41.4 nM under setting [1] and 17.1 nM under setting [2].
For “GGGUGACUAGGAUAUACAUGAGGAUCACCCAUGUGUACUGGACCUGGGUAGUCUUGGAGUAGAAGGAGUAGCUG”, the “apparent Kd” value is, setting by setting: under setting [3], 85.3 nM; under setting [4], 127 nM.
As for “CGACAUACGAUGGACGGAAACGUACAUGAGGAUCACCCAUGUAGAAGGCGAUCCGCAACGCGGAUUGAGGAUAUAUACCACACA”, the “apparent Kd” value reads like this: under setting [3], 19.2 nM; under setting [4], 17.8 nM.
As for “UGGUACUAGGGAGGAUAUGGGAAGAUACAUGAGGAUCACCCAUGUUUAAGAAUGCCGAGAGGCAACUAGAAGGCCCUAGUAGCU”, the “apparent Kd” value turned out to be 539 nM under setting [1] and 19.9 nM under setting [2].
Consider “GAGACGUCAGGAUAUCUGAUGUCUAACUUCGGUUAGACAUCAGAGAAGGGACAUGAGGAUCACCCAUGUCUCAA”, for which the “apparent Kd” value worked out at 16.9 nM under setting [3] and 12.1 nM under setting [4].
For “AUACGCUGAGGAUAUACCAAAACAACAACCUCGUGUAUAAUACAUGAGGAUCACCCAUGUAGAAGGCAGUAAAC”, in that order: 58.6 nM and 116 nM.
Consider “UCCUGGCGAGGAUAUACAAUGUUUUUCACGUUUUGUUUCGAACAUGAGGAUCACCCAUGUAGAAGGUGCUACUG”, for which the “apparent Kd” value by setting is: under setting [3], 53.2 nM; under setting [4], 44.7 nM.
For “GUGUAGAUAGGAUAUGCAUAGAGCUUACGAAAGUAGGCUCUACAUGAGGAUCACCCAUGUAGAAGGGUCUACAC”, in that order: 27.9 nM and 21.2 nM.
For the sequence “GGAAAACAUGAGGAUCACCCAUGUGAGGAUAUCGAUGUCCAAUUUAAAGUGCGGGACUCGAGAAGGCACUUGGA”, the “apparent Kd” value under setting [3] was 43 nM and the “apparent Kd” value under setting [4] is 30.1 nM.
For the sequence “GUUUCUAUAAGUUAUAUUUAACAGUCAGAAGGUGAUACUACGACAUGAGGAUCACCCAUGUAAUUCAAGGAUAUGAACUUAAUC”, the “apparent Kd” value was 1570 nM under setting [1] and 999 nM under setting [2].
Regarding “ACGCAGCUAGGUGAGGAUAUCGGUGGUAAAACAUGAGGAUCACCCAUGUCCGAAGCUCGGACUUCCGAGAAGGCGCCCGGCUGCA”, the “apparent Kd” value under setting [1] was 122 nM and the “apparent Kd” value under setting [2] was found to be 15.7 nM.
In the case of “CUGGUUGUCGUAGGAUAUGUAGGAUAUUCCUACAUGAGGAUCACCCAUGUUCGCAUGGAAGAAAGACAGAAGGACGAUGACCAU”, the “apparent Kd” value reads like this: under setting [1], 1190 nM; under setting [2], 52.2 nM.
For “UGAGCUACAGGAUAUACGUGACGACCGUGAGGUCGAAGGUUACAUGAGGAUCACCCAUGUAGAAGGGUAGUUCU”, the “apparent Kd” value is, setting by setting: under setting [3], 148 nM; under setting [4], 148 nM.
Turning to “GCCGAUUAAGUGAGGAUAUACCUAUGGAUACAUAGGUAGAAGGCACAUGAGGAUCACCCAUGUUCCUUAACGGC”, the “apparent Kd” value runs as follows: under setting [3], 11.2 nM; under setting [4], 30 nM.
For “ACCUCACAUGAGGAUCACCCAUGUCAGGAUAUACGAAGGUAUAGCGCCGAAUACUGAAGUAGAAGGGACAGGCA”, in that order: 26.9 nM and 76.9 nM.
As to “UUCAUUAACAUGAGGAUCACCCAUGUUGGCCAGUCUCACACCAGAAGGCACGUUGAGCACAGCAGUGAGGAUAUGGGUGACAUA”, the “apparent Kd” value is 236 nM under setting [1] and 223 nM under setting [2].
Consider “UCCUUGUCCUGAGGAUAUCCGCGGUUCCCAUAAGGAGAAGGCAGGACAUGAGGAUCACCCAUGUACCCAGAAAACGUGCAGAGU”, for which the “apparent Kd” value reads like this: under setting [3], 24 nM; under setting [4], 156 nM.
For “GCUUAGUAAGGAUAUUCACCGAUAAACAUGAGGAUCACCCAUGUCAUGUACCGUCGCCCGGAAGAAGGUACAGGCU”, in that order: 49.6 nM and 44.9 nM.
Take “UUUUUAUUUGCAGGAUAUUGUAUUUUAUUACAUCAAGAAGGGCAUUACAUGAGGAUCACCCAUGUCUUCCUAUGGUUAACUAGU”: the “apparent Kd” value under setting [3] stood at 12.3 nM and the “apparent Kd” value under setting [4] was 10.2 nM.
For “GUGCAGGUAGGAUAUCCACCGGCAAACAUGAGGAUCACCCAUGUGACGCUCCCUUGUCUUGGAGAAGGGCCGGCAU”, in that order: 33.1 nM and 27.5 nM.
With “UCUGCCGCCGUGAGGAUAUGCCCAAAGAAAAGCGGGCAGAAGGCACAUGAGGAUCACCCAUGUCCCGCGGUUUU”, the “apparent Kd” value was determined as 18 nM under setting [3] and 38.4 nM under setting [4].
Take “UAUGUGUCAGGAUAUUGUUAGUUUAGUUGUUUGUAUUAGUUCGAGAAGGGACAUGAGGAUCACCCAUGUUGUUU”: the “apparent Kd” value is 30.9 nM under setting [3] and 28.6 nM under setting [4].
For “GUACAGUAGUGAGGAUAUACGAGAUCGAUAGAUCGGCGAUCCAUAUAUACAUGAGGAUCACCCAUGUAGAAGGCACUUCUGUAC”, in that order: 7.7 nM and 104 nM.
In the case of “ACAGAAGCACCCGGAACCGGACAAUGAGAAGGCCACGCACAUGAGGAUCACCCAUGUAAAGCUAUGGAGGAUAUCAUGAUGGAU”, the “apparent Kd” value worked out at 40.3 nM under setting [1] and 5.64 nM under setting [2].
Turning to “AUGCUAGUGUGAGGAUAUUAACAUGAGGAUCACCCAUGUUGGAAGAUCAUGACGAUCACGCAUGAUAAGAAGGUACAUUAGCAU”, the “apparent Kd” value by setting is: under setting [3], 40.8 nM; under setting [4], 94.9 nM.
On to “AAGUAGGCAGGAUAUACAUGAGGAUCACCCAUGUGCCUAUACAAGGUAAUCUUGGGAGGUAGAAGGGCCUACAA”, for which the “apparent Kd” value was found to be 33.9 nM under setting [3] and 166 nM under setting [4].
Regarding “AGCGGAUUGUAGAAGGGUGACAUGAGGAUCACCCAUGUUCAAAUGCGAUUUUCGGUAAUUGAUCCACAGGAUAUACUGUCCGAG”, the “apparent Kd” value reads like this: under setting [1], 976 nM; under setting [2], 427 nM.
As for “UUAGAUUAUGAAGGAUAUGGAUCUUAUUAUUAACCAGAAGGUCAACUCAACAUGAGGAUCACCCAUGUAUAAAGGGUAUUAGUU”, the “apparent Kd” value by setting is: under setting [3], 134 nM; under setting [4], 132 nM.
For “CACAAGAAAGUCGAAGGUUGAAGUAGAAGGACUAUAACAUGACAUGAGGAUCACCCAUGUGCCAAGUAGGAUAUGCUUUAAUCG”, in that order: 7.7 nM and 7.38 nM.
As to “GUCCUACAUGAGGAUCACCCAUGUGAGGAUAUGUGGUUAGCUGCUAGGUAGUUAGUAUGCAGAAGGUACGUGAU”, the “apparent Kd” value under setting [3] came out at 40.4 nM and the “apparent Kd” value under setting [4] was 41.9 nM.
On to “UCCACUACUGAGAAGGGAUACAUAUAAUUCUAGUCAGGAUAUCGAUACAGUGCAGCAUGAGGACAUGAGGAUCACCCAUGUAUU”, for which the “apparent Kd” value is 18.9 nM under setting [1] and 16 nM under setting [2].
With “GGUUGGCGAGGAUAUACAUGAGGAUCACCCAUGUGGUCCUGUGGCUGAUCUUGCCUUUGUAGAAGGCGCGGAUC”, the “apparent Kd” value worked out at 49.7 nM under setting [3] and 53.6 nM under setting [4].
Regarding “UGUUAUUAGACAGGAUAUUGAAUGUUAAGUAUUAACAUGAGGAUCACCCAUGUAUUUCAUUCGUACAAGAAGGGUCAUGUUCCU”, the “apparent Kd” value by setting is: under setting [1], 166 nM; under setting [2], 202 nM.
For “GUGAGUGAUAGAGGAUAUAUAGAGAGAGAGAGAAUAGAAGGCUAAACAUACAUGAACAUGAGGAUCACCCAUGUCACCCAUGUU”, in that order: 37.6 nM and 42.2 nM.
Consider “GCUUGUAGAGGAUAUACAAGGGCCUUAGCGGAUAACACCGCACAUGAGGAUCACCCAUGUAGAAGGCUACCACC”, for which the “apparent Kd” value by setting is: under setting [3], 16.8 nM; under setting [4], 94.1 nM.
